According to ChEMBL document CHEMBL1122384, “Synthesis and evaluation of 24-(isopropyl[75Se]seleno)chol-5-en-3 beta-ol” (J Med Chem, 1983):

Tests used:
[1] = Adrenal/Tissue ratio calculated from percent dose per gram of tissue determined after 1 day intravenous administration from kidney; format: functional
Method in brief: (§1)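 Female Fischer 344 rats (160–180 g), fed ad libitum. Steroid dissolved in EtOH, formulated in Tween 80–EtOH–saline, 5–10 μCi in 1 mL given into a lateral tail vein under light Et₂O anesthesia. Organs removed 1 day post-injection, rinsed, blotted, weighed and gamma counted, 3 rats per time point. Ratios taken from adrenal vs tissue % dose/g.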

[2] = Adrenal/Tissue ratio calculated from percent dose per gram of tissue determined after 1 day intravenous administration from ovaries; format: functional; method in brief: as §1
[3] = Adrenal/Tissue ratio calculated from percent dose per gram of tissue determined after 1 day intravenous administration from pancreas; format: functional
Method in brief: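 Female Fischer 344 rats (160–180 g), food and water ad libitum, lightly anaesthetized with Et2O. [75Se]-labelled steroid was given in Tween 80–EtOH–saline, 5–10 μCi, by lateral tail-vein injection. Rats were killed by decapitation under Et2O; organs were rinsed, blotted, weighed and gamma-counted. Adrenal/tissue ratio is from % dose/g, mean of three rats per time point.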

[4] = Adrenal/Tissue ratio calculated from percent dose per gram of tissue determined after 1 day intravenous administration from blood; format: functional; method in brief: as §1
[5] = Adrenal/Tissue ratio calculated from percent dose per gram of tissue determined after 1 day intravenous administration from lung; format: functional; method in brief: as §1
[6] = Adrenal/Tissue ratio calculated from percent dose per gram of tissue determined after 1 day intravenous administration from spleen; format: functional; method in brief: as §1
[7] = Adrenal/Tissue ratio calculated from percent dose per gram of tissue determined after 1 day intravenous administration from liver; format: functional; method in brief: as §1
Homo sapiens [8] = organism: Homo sapiens; test: Adsorbed radiation dose value was calculated to human pancreas; format: functional
Method in brief: (§2)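 Human absorbed radiation dose estimated by the standard MIRD method from rat tissue distribution (% dose/g, 1 h–21 days) and excretion data. Excretion came from three individually caged female rats, with urine and feces collected daily over 21 days.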

Homo sapiens [9] = organism: Homo sapiens; test: Adsorbed radiation dose value was calculated to human kidney; format: functional; method in brief: as §2
Homo sapiens [10] = organism: Homo sapiens; test: Adsorbed radiation dose value was calculated to human liver; format: functional; method in brief: as §2
Homo sapiens [11] = organism: Homo sapiens; test: Adsorbed radiation dose value was calculated to human spleen; format: functional; method in brief: as §2
Homo sapiens [12] = organism: Homo sapiens; test: Adsorbed radiation dose value was calculated to human adrenal; format: functional; method in brief: as §2
Homo sapiens [13] = organism: Homo sapiens; test: Adsorbed radiation dose value was calculated to human small intestine; format: functional; method in brief: as §2
Homo sapiens [14] = organism: Homo sapiens; test: Adsorbed radiation dose value was calculated to human ovaries; format: functional, Female gonad; method in brief: as §2
Homo sapiens [15] = organism: Homo sapiens; test: Adsorbed radiation dose value was calculated to human total body; format: functional; method in brief: as §2
Homo sapiens [16] = organism: Homo sapiens; test: Adsorbed radiation dose value was calculated to human lungs; format: functional; method in brief: as §2

SMILES | Ratio [1] | Ratio [2] | Ratio [3] | Ratio [4] | Ratio [5] | Ratio [6] | Ratio [7] | Dose (Homo sapiens [8]) [rd mCi-1] | Dose (Homo sapiens [9]) [rd mCi-1] | Dose (Homo sapiens [10]) [rd mCi-1] | Dose (Homo sapiens [11]) [rd mCi-1] | Dose (Homo sapiens [12]) [rd mCi-1] | Dose (Homo sapiens [13]) [rd mCi-1] | Dose (Homo sapiens [14]) [rd mCi-1] | Dose (Homo sapiens [15]) [rd mCi-1] | Dose (Homo sapiens [16]) [rd mCi-1]
CC(C)[Te]CCCC(C)C1CCC2C3CC=C4CC(O)CCC4(C)C3CCC12C (configuration not stated) | 56.2 | 4.9 | 122 | 54.8 | 18.7 | 14 | 27.1 |  |  |  |  |  |  |  |  | 
C[Se]C[C@@H]1CC2C(CCC3(C)C(C(C)CCCC(C)C)CCC23)C2=C1CC(O)CC2 (some centres not stated) [SCINTIDREN] | 52.5 | 3.2 |  | 105 | 28.9 | 27.1 | 42 |  |  |  |  |  |  |  |  | 
CC(C)[73Se]CCC[C@H](C)[C@H]1CC[C@H]2[C@@H]3CC=C4C[C@@H](O)CC[C@]4(C)[C@H]3CC[C@]12C |  |  |  |  |  |  |  | 0.5 | 0.67 | 1.7 | 1.9 | 1.6 | 0.64 | 1.2 | 0.24 | 1.7
